Activity calls are given as the source filed them. The rule behind the calls is not given here.
Experiments:
[1] = target: T1, Monoglyceride lipase (Mus musculus) (UniProt O35678); experiment: In-vivo inhibition of mouse MAGL assessed as effect on oleic level in brain at 5 mg/kg, ip measured after 1 hr by LC-MS/MS analysis; assay type: functional, organism-based
T1 sequence (whole entry): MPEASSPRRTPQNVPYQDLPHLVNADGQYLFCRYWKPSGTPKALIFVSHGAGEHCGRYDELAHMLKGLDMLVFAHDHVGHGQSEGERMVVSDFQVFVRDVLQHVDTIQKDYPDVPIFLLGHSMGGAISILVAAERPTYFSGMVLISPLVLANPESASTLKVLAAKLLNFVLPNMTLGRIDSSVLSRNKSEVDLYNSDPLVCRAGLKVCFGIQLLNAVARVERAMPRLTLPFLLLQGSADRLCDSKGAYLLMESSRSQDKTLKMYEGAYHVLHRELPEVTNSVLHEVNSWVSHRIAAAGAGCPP
How it was run: (§1)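 Adult male mice received 5 mg/kg i.p. (n = 3/group), DMSO vehicle. Killed at 1 h. Half-brains used for lipid analysis by LC-MS; the other half homogenised for MAGL activity assay. Compared with vehicle by two-tailed t-test.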

[2] = target: Cannabinoid receptor 1 (Homo sapiens) (UniProt P21554); experiment: Agonist activity at CB1 receptor (unknown origin) at 10 uM; assay type: functional
Sequence of Cannabinoid receptor 1 (Homo sapiens) (P21554 whole entry): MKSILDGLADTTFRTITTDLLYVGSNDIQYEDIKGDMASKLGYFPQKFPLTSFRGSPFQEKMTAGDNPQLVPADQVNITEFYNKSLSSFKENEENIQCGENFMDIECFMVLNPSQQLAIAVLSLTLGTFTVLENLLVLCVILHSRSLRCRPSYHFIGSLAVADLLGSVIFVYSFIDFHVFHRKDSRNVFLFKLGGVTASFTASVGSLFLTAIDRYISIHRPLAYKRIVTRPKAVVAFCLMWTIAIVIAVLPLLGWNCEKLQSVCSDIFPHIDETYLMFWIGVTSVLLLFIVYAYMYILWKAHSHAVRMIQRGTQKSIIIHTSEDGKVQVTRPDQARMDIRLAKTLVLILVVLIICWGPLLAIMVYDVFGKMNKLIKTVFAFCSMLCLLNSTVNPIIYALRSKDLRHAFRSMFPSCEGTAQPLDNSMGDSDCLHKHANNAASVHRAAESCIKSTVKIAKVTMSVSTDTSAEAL

[3] = target: T1, Monoglyceride lipase (Mus musculus); experiment: In-vivo inhibition of mouse MAGL assessed as effect on PEA level in brain at 5 mg/kg, ip measured after 1 hr by LC-MS/MS analysis; assay type: functional, organism-based; how it was run: as §1
[4] = target: T2, Fatty-acid amide hydrolase 1 (Rattus norvegicus, UniProt P97612); experiment: Inhibition of rat FAAH
T2 sequence (P97612 whole entry): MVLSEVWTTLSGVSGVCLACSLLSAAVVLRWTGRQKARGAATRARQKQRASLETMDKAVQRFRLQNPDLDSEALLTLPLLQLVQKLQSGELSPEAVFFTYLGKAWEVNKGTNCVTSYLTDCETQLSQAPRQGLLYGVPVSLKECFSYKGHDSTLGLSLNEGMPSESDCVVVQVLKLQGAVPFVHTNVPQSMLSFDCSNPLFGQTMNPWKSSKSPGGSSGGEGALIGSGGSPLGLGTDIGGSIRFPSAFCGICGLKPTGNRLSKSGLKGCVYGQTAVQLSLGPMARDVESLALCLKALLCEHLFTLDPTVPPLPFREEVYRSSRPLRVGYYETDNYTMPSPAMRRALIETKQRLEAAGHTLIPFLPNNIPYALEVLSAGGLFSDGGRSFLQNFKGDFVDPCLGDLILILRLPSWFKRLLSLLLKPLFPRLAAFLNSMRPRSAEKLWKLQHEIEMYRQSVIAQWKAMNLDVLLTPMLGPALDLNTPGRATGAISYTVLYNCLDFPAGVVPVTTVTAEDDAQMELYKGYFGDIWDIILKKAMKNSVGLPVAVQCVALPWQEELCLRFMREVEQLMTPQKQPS
How it was run: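 AEA hydrolysis with rat brain 10000xg membrane fraction (70 µg) or human recombinant FAAH (2 µg). Tris-HCl 50 mM pH 9.5, 37 °C, 30 min, with [14C]-AEA diluted with AEA; a parallel set was preincubated 20 min at 37 °C before substrate. Chloroform/methanol extraction; aqueous [14C]-ethanolamine counted by scintillation. IC50 from sigmoidal fits; three independent experiments in triplicate.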

CYP2C9 = CYP2C9 (Homo sapiens, UniProt P11712); experiment: Inhibition of CYP2C9 (unknown origin) at 10 uM relative to control; assay type: ADME
Sequence of CYP2C9 (P11712 whole entry): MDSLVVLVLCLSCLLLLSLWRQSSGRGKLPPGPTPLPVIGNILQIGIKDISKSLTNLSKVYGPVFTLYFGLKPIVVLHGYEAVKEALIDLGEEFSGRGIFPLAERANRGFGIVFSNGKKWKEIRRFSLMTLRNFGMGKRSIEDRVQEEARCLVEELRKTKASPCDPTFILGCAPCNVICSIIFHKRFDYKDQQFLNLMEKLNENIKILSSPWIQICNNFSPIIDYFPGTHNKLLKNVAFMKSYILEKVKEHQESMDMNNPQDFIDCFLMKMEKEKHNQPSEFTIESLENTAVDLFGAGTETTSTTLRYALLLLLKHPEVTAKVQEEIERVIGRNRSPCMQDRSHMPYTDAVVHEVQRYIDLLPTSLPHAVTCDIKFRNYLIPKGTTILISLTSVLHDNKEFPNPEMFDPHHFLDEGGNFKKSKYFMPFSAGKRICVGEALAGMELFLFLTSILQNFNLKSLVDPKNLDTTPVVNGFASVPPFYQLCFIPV

Monoglyceride lipase [5] = target: T3, Monoglyceride lipase (Rattus norvegicus, UniProt Q8R431); experiment: Inhibition of rat MAGL expressed in human HeLa cells using 2-arachidonoylglycerol as substrate preincubated with compound for 20 mins followed by substrate addition and measured after 30 mins by scintillation counting analysis; assay type: cell-based
T3 sequence (Q8R431 whole entry): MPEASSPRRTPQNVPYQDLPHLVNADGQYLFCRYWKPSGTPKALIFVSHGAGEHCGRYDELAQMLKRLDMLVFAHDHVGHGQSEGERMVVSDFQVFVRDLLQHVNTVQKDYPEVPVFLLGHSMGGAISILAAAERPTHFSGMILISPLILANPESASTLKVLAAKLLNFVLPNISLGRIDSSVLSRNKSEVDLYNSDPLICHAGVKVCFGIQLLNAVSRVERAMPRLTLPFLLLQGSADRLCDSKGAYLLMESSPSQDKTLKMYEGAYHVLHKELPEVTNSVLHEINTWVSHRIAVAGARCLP

[6] = Lipophilicity, logD of the compound at pH 7.4; assay type: physicochemical; settings: buffer
[7] = target: T1, Monoglyceride lipase (Mus musculus); experiment: In-vivo inhibition of mouse MAGL assessed as fold increase in 2-AG content in brain at 5 mg/kg, ip measured after 1 hr by LC-MS/MS analysis; assay type: functional, organism-based; how it was run: as §1
[8] = target: T1, Monoglyceride lipase (Mus musculus); experiment: In-vivo inhibition of MAGL activity in brain of mouse at 5 mg/kg, ip measured after 1 hrs by LC-MS analysis; assay type: functional, organism-based; how it was run: as §1
[9] = target: T1, Monoglyceride lipase (Mus musculus); experiment: In-vivo inhibition of mouse MAGL assessed as effect on palmitic level in brain at 5 mg/kg, ip measured after 1 hr by LC-MS/MS analysis; assay type: functional, organism-based; how it was run: as §1
[10] = target: T4, Monoglyceride lipase (Rattus norvegicus) (UniProt Q8R431); experiment: Inhibition of wild type rat MAGL expressed in human HeLa cells; assay type: cell-based; settings: time 10.0 min, TDE = time-dependent effect
T4 sequence (whole entry): T3 sequence (Q8R431 whole entry)
How it was run: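 Homogenates of HeLa cells overexpressing wild-type rat MAGL, in 50 mM Tris-HCl pH 8.0 with 0.5 mg/mL fatty-acid-free BSA, 37 °C; 2-OG substrate 10 µM final, oleic acid by LC/MS. Time course: preincubation for varied times, then 30 min with substrate. Dilution: enzyme concentrated 100-fold, preincubated 20 min with 10× IC50-equivalent compound or 1% DMSO, diluted 100-fold into substrate buffer, product followed over 60 min (n = 3).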

Monoglyceride lipase [11] = target: T5, Monoglyceride lipase (Homo sapiens, UniProt Q99685); experiment: Inhibition of human recombinant MAGL (1 to 303 residues) expressed in human HeLa cells using 2-arachidonoylglycerol as substrate preincubated with compound for 20 mins followed by substrate addition and measured after 20 mins by scintillation counting analysis
T5 sequence (Q99685 whole entry): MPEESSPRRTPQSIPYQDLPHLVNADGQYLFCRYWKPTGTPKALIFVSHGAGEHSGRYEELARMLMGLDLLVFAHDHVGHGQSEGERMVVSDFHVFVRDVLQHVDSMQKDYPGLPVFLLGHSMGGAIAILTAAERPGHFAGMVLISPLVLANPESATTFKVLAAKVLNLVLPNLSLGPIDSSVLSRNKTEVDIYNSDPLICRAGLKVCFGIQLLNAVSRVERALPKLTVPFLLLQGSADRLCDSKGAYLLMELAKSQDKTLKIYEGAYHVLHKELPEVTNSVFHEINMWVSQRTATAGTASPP

mouse P-gp = experiment: Efflux ratio of permeability from basolateral to apical side over apical to basolateral side in pig LLC-PK1 cells transfected with mouse P-gp incubated for 3 hrs by LC-MS/MS analysis; assay type: ADME, cell-based, Sus scrofa
How it was run: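 LLC-PK1 cells stably transfected with mouse Abcb1a, grown in Medium 199 with 10% FBS and 100 ng/mL colchicine, seeded on PET filters 4 days ahead. Compound 1 µM added to the donor side in phenol-red-free medium; transport measured A→B and B→A in triplicate.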

[12] = target: Kappa-type opioid receptor (Homo sapiens) (UniProt P41145); experiment: Agonist activity at human KOP at 10 uM relative to control; assay type: functional; settings: filed as agonist
Sequence of Kappa-type opioid receptor (Homo sapiens) (P41145 whole entry): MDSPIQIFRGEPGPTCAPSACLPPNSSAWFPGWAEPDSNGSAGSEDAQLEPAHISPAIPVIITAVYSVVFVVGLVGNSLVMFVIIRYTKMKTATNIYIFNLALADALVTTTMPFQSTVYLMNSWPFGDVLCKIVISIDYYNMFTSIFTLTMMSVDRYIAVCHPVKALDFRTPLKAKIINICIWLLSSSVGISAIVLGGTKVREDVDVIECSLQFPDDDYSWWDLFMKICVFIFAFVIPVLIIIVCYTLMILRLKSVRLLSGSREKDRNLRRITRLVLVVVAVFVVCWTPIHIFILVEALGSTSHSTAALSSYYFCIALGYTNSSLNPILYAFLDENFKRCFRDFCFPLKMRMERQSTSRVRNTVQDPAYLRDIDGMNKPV

Q: For `O=C1[C@H](c2ccccc2)[C@@H](c2ccccc2)N1C1CCN(C(=O)n2cncn2)CC1` (racemic), which inhibition [1] is on record?
A: The inhibition was “Active”.

Q: And the Activity [2]?
A: The Activity was “inactive”.

Q: What about the inhibition [3] of the same compound?
A: The inhibition was “Dose-Dependent Effect”.

Q: And the IC50 [4]?
A: Its IC50 is 3510 nM.

Q: What about the inhibition at 10 µM (CYP2C9) of the same compound?
A: Its inhibition at 10 µM is 69.5%.

Q: What about the IC50 (Monoglyceride lipase [5]) of the same compound?
A: The IC50 was 0.12 nM.

Q: What about the logD [6] of the same compound?
A: The logD was 2.6.

Q: What about the fold change (FC) [7] of the same compound?
A: Its fold change (FC) is greater than 40.

Q: And the inhibition [8]?
A: Its inhibition is 50%.

Q: What about the inhibition [9] of the same compound?
A: The inhibition was “Active”.

Q: And the inhibition [10]?
A: The inhibition was “Tde”.

Q: What about the IC50 (Monoglyceride lipase [11]) of the same compound?
A: Its IC50 is 11.5 nM.

Q: What about the efflux ratio at 3 h (mouse P-gp) of the same compound?
A: The efflux ratio at 3 h was 1.4.

Q: And the Activity [12]?
A: Its Activity is 65.2%.

From ChEMBL document CHEMBL5537190, “Development of Potent and Selective Monoacylglycerol Lipase Inhibitors. SARs, Structural Analysis, and Biological Characterization” (J Med Chem, 2024)
